# Experimental data from ChEMBL document CHEMBL4017525, “Lactam-Stapled Cell-Penetrating Peptides: Cell Uptake and Membrane Binding Properties” (J Med Chem, 2017).
# Active and inactive are the calls of the source. The rule behind the calls is not given here.
# Assays:
# [1] = Drug uptake in human HeLa cells at 2 uM after 4 hrs using fluorescein labeled compound by flow cytometric analysis; format: ADME, cell-based
# Procedure, shortened: (§1)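 Adherent cells were exposed to fluorescein-labeled peptide at 2 μM for 4 h in serum-free medium. Trypan blue (0.4% end concentration) was added before flow cytometry to quench surface-bound fluorescence. Intracellular signal was normalized to carboxyfluorescein-labeled R9, as the mean ± SD of two independent experiments.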
# [2] = Drug uptake in HEK293 cells at 2 uM after 4 hrs using fluorescein labeled compound by flow cytometric analysis; format: ADME, cell-based; conditions: human, hek293, 4 h; procedure, shortened: as §1
# [3] = tested on: HEK293; assay: Cytotoxicity against HEK293 cells at 2 uM after 4 hrs using fluorescein labeled compound by flow cytometric analysis; format: cell-based; conditions: human, hek293, 4 h
# [4] = tested on: HeLa; assay: Cytotoxicity against human HeLa cells at 2 uM after 4 hrs using fluorescein labeled compound by flow cytometric analysis; format: cell-based
# [5] = tested on: Staphylococcus aureus; assay: Antibacterial activity against Staphylococcus aureus ATCC 25923 after 22 hrs by resazurin based broth dilution assay; format: functional; conditions: ATCC 25923, 22 h
# Procedure, shortened: (§2)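 Standard broth dilution assay determining MIC against two Gram-negative and two Gram-positive strains. Values are the mean of two independent experiments.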
# [6] = tested on: Escherichia coli; assay: Antibacterial activity against Escherichia coli ATCC 25922 after 22 hrs by resazurin based broth dilution assay; format: functional; conditions: ATCC 25922, 22 h; procedure, shortened: as §2
# [7] = tested on: Lipid bilayer; assay: Binding affinity to POPC/POPG lipid vesicles assessed as induction of membrane leakage at peptide to lipid ratio of 1:25 after 30 mins by spectroflurimetric analysis
# Procedure, shortened: (§3)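 Large unilamellar vesicles (100 nm extrusion) of POPC or POPC/POPG (3/1, mol/mol) were loaded with ANTS dye and DPX quencher, and leakage was read by fluorescence dequenching. Lipid was 50 μM and peptide 2 μM (1:25), incubated 30 min at 30 °C. For lines 6 and 8, a −120 mV potential (negative inside) was set with valinomycin and outside K+ replaced by Na+.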
# [8] = tested on: Pseudomonas aeruginosa; assay: Antibacterial activity against Pseudomonas aeruginosa ATCC 27853 after 22 hrs by resazurin based broth dilution assay; format: functional; conditions: ATCC 27853, 22 h; procedure, shortened: as §2
# [9] = tested on: Enterococcus faecalis; assay: Antibacterial activity against Enterococcus faecalis ATCC 29212 after 22 hrs by resazurin based broth dilution assay; format: functional; conditions: ATCC 29212, 22 h; procedure, shortened: as §2
# [10] = tested on: Lipid bilayer; assay: Binding affinity to POPC/POPG lipid vesicles assessed as induction of membrane leakage at peptide to lipid ratio of 1:25 at transmembrane potential of -120 mV after 30 mins by spectroflurimetric analysis; procedure, shortened: as §3
# [11] = tested on: Lipid bilayer; assay: Binding affinity to POPC lipid vesicles assessed as induction of membrane leakage at peptide to lipid ratio of 1:25 at transmembrane potential of -120 mV after 30 mins by spectroflurimetric analysis; procedure, shortened: as §3
# [12] = tested on: Lipid bilayer; assay: Binding affinity to POPC lipid vesicles assessed as induction of membrane leakage at peptide to lipid ratio of 1:25 after 30 mins by spectroflurimetric analysis; procedure, shortened: as §3
Compound,Drug uptake [1],Drug uptake [2],MIC [5],MIC [6],Activity [7],MIC [8],MIC [9],Activity [10],Activity [11],Activity [12],Activity [3],Activity [4]
N=C(N)NCCC[C@H](NC(=O)[C@H](CCCNC(=N)N)NC(=O)[C@H](CCCNC(=N)N)NC(=O)[C@H](CCCNC(=N)N)NC(=O)[C@H](CCCNC(=N)N)NC(=O)[C@H](CCCNC(=N)N)NC(=O)[C@H](CCCNC(=N)N)NC(=O)[C@H](CCCNC(=N)N)NC(=O)[C@@H](N)CCCNC(=N)N)C(=O)O,Active,Active,–,–,–,–,–,–,–,–,–,–
H-KLALKALKALKAALKLA-NH2,Active,Active,16 µg/mL,16 µg/mL,Active,256 µg/mL,256 µg/mL,Active,–,–,Non-Toxic,Non-Toxic
H-PLILLRLLRGQF-NH2,Active,Active,16 µg/mL,256 µg/mL,Active,> 256 µg/mL,64 µg/mL,Active,–,–,Non-Toxic,Non-Toxic

# Now from value to compound, other results behind:
Drug uptake [1],Drug uptake [2],MIC [5],MIC [6],Activity [7],MIC [8],MIC [9],Activity [10],Activity [11],Activity [12],Compound,Activity [3],Activity [4]
Active,Active,> 256 µg/mL,> 256 µg/mL,inactive,> 256 µg/mL,> 256 µg/mL,inactive,–,–,H-AAVLLPVLLAAP-NH2,Non-Toxic,Non-Toxic
Active,Active,32 µg/mL,32 µg/mL,–,64 µg/mL,32 µg/mL,–,100%,100%,H-QQRKRKIWSILAPLGTTLVKLVAGIG-NH2,Non-Toxic,Non-Toxic
